Measured values collected from several papers.
Effect on: cell growth or viability

For CSc1nc(NC(=S)NCCc2ccccc2)n(-c2ccc(C(=O)O)cc2)n1, the IC50 was 28.3 µM (RPE-1; MTT).
For O=C(Nc1cc(OCCN2CCCC2)c2ccccc2n1)c1cc(Cl)cc(C(=O)Nc2cc(OCCN3CCCC3)c3ccccc3n2)n1, the IC50 was 2.3 µM (U2OS; ATP luminescence; 72 h).
For CN1c2ccccc2C(=O)N2[C@H](C(=O)Nc3ccc(C(=O)Nc4ccccc4N)cc3)Cc3c([nH]c4ccccc34)[C@@H]12, the IC50 was 0.66 µM (HEL).
COc1cc(C(=O)Nc2cc(OCCN3CCCC3)c3ccccc3n2)nc(C(=O)Nc2cc(OCCN3CCCC3)c3ccccc3n2)c1 gave an IC50 of 1.6 µM (U2OS; ATP luminescence; 72 h).
For COc1cccc2c1C(=O)c1c(O)c3c(c(O)c1C2=O)C[C@@](O)(C(=O)CO)C[C@@H]3O[C@H]1C[C@H](N)[C@H](O)[C@H](C)O1, the IC50 was 22.6 µM (RPE-1; MTT).
With O=C(Nc1cc(OCCN2CCCC2)c2ccccc2n1)c1cc(OCCN2CCCC2)cc(C(=O)Nc2cc(OCCN3CCCC3)c3ccccc3n2)n1 the IC50 was 2.1 µM (U2OS; ATP luminescence; 72 h).
With Cc1cc(NC(=O)c2cccc3cc(-c4cccc5[nH]nc(N)c45)ccc23)ccc1F the IC50 was 0.093 µM (mouse BMDM; CCK-8; 72 h).
CSc1nc(/N=C/c2cc([N+](=O)[O-])ccc2O)n(-c2ccc(C(=O)O)cc2)n1 has an IC50 of 24 µM (RPE-1; MTT).
The IC50 of CC1=CC(C)(C)N(Cc2ccccc2)c2ccc(O)cc21 is reported as 11 µM (PLC5; MTT; 72 h).
NCCOc1cc(NC(=O)c2cccc(C(=O)Nc3cc(OCCN)c4ccccc4n3)n2)nc2ccccc12 has an IC50 of 0.7 µM (U2OS; ATP luminescence; 72 h).
For CC(=O)c1ccc(O)cn1, the IC50 was > 100 µM (Hepa-1c1c7; crystal violet; 48 h).
COc1cc(Nc2nccc(-c3cnn4nc(OC)ccc34)n2)cc(C(F)(F)F)c1 has an IC50 of 0.97 µM (SK-N-SH; ATP luminescence).
Cc1ccc(O)c(/C=N/c2nc(Oc3ccccc3)nn2-c2ccc(C(=O)O)cc2)c1 gave an IC50 of 33.7 µM (RPE-1; MTT).
Cc1ccc(C(=O)Nc2ccc(Oc3cc4cnn(C)c4cc3-c3cn[nH]c3)c(F)c2)c(=O)n1-c1ccc(F)cc1 has an IC50 of 0.034 µM (Hs746T; ATP luminescence).
The IC50 of C#CCOc1cc(C(=O)Nc2cc(OCCCN)c3ccccc3n2)nc(C(=O)Nc2cc(OCCCN)c3ccccc3n2)c1 is reported as 2.3 µM (U2OS; ATP luminescence; 72 h).
With CSc1nc(/N=C/c2ccc(O)cc2)n(-c2ccc(C(=O)O)cc2)n1 the IC50 was 39.1 µM (RPE-1; MTT).
For COc1cc(-c2ncn(/C=C\C(=O)OC(C)C)n2)cc(C(F)(F)F)c1, the IC50 was 0.169 µM (NB-4; 72 h).
CSc1nc(N)n(-c2ccc(C(=O)O)cc2)n1 gave an IC50 of 41.8 µM (RPE-1; MTT).
CC(C)[C@H](N)C(=O)N1CCC[C@H]1B(O)O has an IC50 of 0.1 µM (NB-4; ATP luminescence; 48 h).
With CC(C)C[C@H](NC(=O)[C@H](Cc1ccccc1)NC(=O)c1cnccn1)B(O)O the IC50 was 0.008 µM (SK-N-SH; ATP luminescence).
For COc1ccc(O)c(/C=N/c2nc(Oc3ccccc3)nn2-c2ccc(C(=O)O)cc2)c1, the IC50 was 33.1 µM (RPE-1; MTT).
NCCOc1cc(NC(=O)c2cc(OCc3c[nH]nn3)cc(C(=O)Nc3cc(OCCN)c4ccccc4n3)n2)nc2ccccc12 has an IC50 of > 40 µM (U2OS; ATP luminescence; 72 h).
CS(=O)(=O)c1nc(N)n(-c2ccc(C(=O)O)cc2)n1 has an IC50 of 34.2 µM (RPE-1; MTT).
N[C@@H](CC(=O)N1CCN(C(c2ccc(F)cc2)c2ccc(F)cc2)CC1)C(=O)N1Cc2ccccc2C1 has an IC50 of 1.33 µM (NB-4; ATP luminescence; 48 h).
For Nc1ncc(-c2cnn(C3CCNCC3)c2)cc1-c1nnc(CC2CC2)o1, the IC50 was 0.846 µM (NB-4; trypan blue; 72 h).
NCCCOc1cc(NC(=O)c2cc(OCCN)cc(C(=O)Nc3cc(OCCCN)c4ccccc4n3)n2)nc2ccccc12 has an IC50 of 14.1 µM (U2OS; ATP luminescence; 72 h).
For CC[C@@H](C)[C@H](N)C(=O)N1Cc2ccccc2C1, the IC50 was > 60 µM (HEL; ATP luminescence; 48 h).
NCCOc1cc(C(=O)Nc2cc(OCCN)c3ccccc3n2)nc(C(=O)Nc2cc(OCCN)c3ccccc3n2)c1 has an IC50 of 16.8 µM (U2OS; ATP luminescence; 72 h).
COc1cc(C)c(-c2c(C)cc(OC)c3c(=O)cc(-c4ccc(Br)cc4)oc23)c2oc(-c3ccc(Br)cc3)cc(=O)c12 has an IC50 of 35.8 µM (HeLa; MTT; 48 h).
For C[S@@+]([O-])CCCCN=C=S, the IC50 was 15.2 µM (Hepa-1c1c7).
